From ChEMBL document CHEMBL2176870 (J Med Chem, 2012)
Converted amounts (≈) assume the structure as drawn.

Legend:
[1] = Cytotoxicity against human HepG2 cells; format: cell-based; settings: read-out: ED50 (the source's name)
[2] = molecular target: T1, Enoyl-[acyl-carrier-protein] reductase [NADPH] FabI (Staphylococcus aureus, UniProt Q6GI75); test: Inhibition of Staphylococcus aureus recombinant FabI using trans-2-octenoyl N-acetylcysteamine thioester as substrate preincubated for 60 mins
T1 sequence (Q6GI75 whole entry): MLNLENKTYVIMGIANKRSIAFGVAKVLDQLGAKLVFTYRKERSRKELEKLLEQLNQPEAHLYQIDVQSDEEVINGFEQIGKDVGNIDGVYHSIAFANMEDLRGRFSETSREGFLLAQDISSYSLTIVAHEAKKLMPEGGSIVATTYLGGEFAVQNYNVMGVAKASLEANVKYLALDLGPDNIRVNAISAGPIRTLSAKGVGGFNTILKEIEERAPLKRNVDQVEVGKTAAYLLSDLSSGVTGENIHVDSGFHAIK
Method in brief: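 Recombinant S. aureus FabI (2 nM) in 50 mM ADA pH 6.5, 1 mM DTT, 0.006% Triton X-100, 50 mM NaCl. Preincubated 60 min at room temperature with 40 μM NADPH, 10 μM NADP+ and inhibitor in DMSO. Reaction started with 100 μM t-o-NAC. Inhibition versus untreated samples; IC50 by Langmuir fit.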

Streptococcus pneumoniae = test: Antibacterial activity against Streptococcus pneumoniae D39 after 18 hrs by broth microdilution method; format: functional; settings: D39, 18 h
Method in brief: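 CLSI broth microdilution with 2-fold dilutions from 0.06 to 64 μg/mL. Cation-adjusted Mueller–Hinton broth with 2.5% lysed horse blood, inoculum 5 × 10^5 CFU/mL, grown at 35 °C for 18 h in 5% CO2. MIC is the lowest concentration showing no visible growth.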

Enterococcus faecalis = test: Antibacterial activity against Enterococcus faecalis ATCC 29212 after 18 hrs by broth microdilution method; format: functional; settings: ATCC 29212, 18 h
Method in brief: (§1)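 CLSI broth microdilution with serial 2-fold dilutions from 0.06 to 64 μg/mL. Cation-adjusted Mueller–Hinton broth, inoculum 5 × 10^5 CFU/mL, incubated at 35 °C for 18 h. MIC taken as the lowest concentration with no visible growth.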

Escherichia coli [3] = test: Antibacterial activity against Escherichia coli C7 after 18 hrs by broth microdilution method; format: functional; settings: C7, 18 h
Staphylococcus aureus [4] = test: Antibacterial activity against Staphylococcus aureus CIP54.146 after 18 hrs by broth microdilution method; format: functional; settings: CIP54.146, 18 h; method in brief: as §1
[5] = tested on: Staphylococcus haemolyticus; test: Antibacterial activity against methicillin-resistant Staphylococcus haemolyticus; format: functional
[6] = tested on: Staphylococcus epidermidis; test: Antibacterial activity against methicillin-resistant Staphylococcus epidermidis; format: functional
Staphylococcus aureus [7] = test: Antibacterial activity against methicillin-susceptible Staphylococcus aureus; format: functional
Staphylococcus aureus [8] = test: Antibacterial activity against methicillin-resistant Staphylococcus aureus; format: functional
Staphylococcus aureus [9] = test: Antibacterial activity against community acquired methicillin-resistant Staphylococcus aureus; format: functional
Proteus mirabilis = test: Antibacterial activity against Proteus mirabilis; format: functional
Escherichia coli [10] = test: Antibacterial activity against Escherichia coli; format: functional
Moraxella catarrhalis = test: Antibacterial activity against Moraxella catarrhalis; format: functional
Haemophilus influenzae = test: Antibacterial activity against Haemophilus influenzae; format: functional
Neisseria meningitidis = test: Antibacterial activity against Neisseria meningitidis; format: functional
Neisseria gonorrhoeae = test: Antibacterial activity against Neisseria gonorrhoeae; format: functional
Staphylococcus aureus [11] = test: Antibacterial activity against methicillin-resistant Staphylococcus aureus NRS385 infected in Swiss mouse; format: functional
Method in brief: (§2)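 Murine lethal systemic infection by intraperitoneal MRSA challenge. A single subcutaneous dose was given 5 min after infection.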

Staphylococcus aureus [12] = test: Antibacterial activity against methicillin-resistant Staphylococcus aureus NRS384 infected in Swiss mouse; format: functional; method in brief: as §2
Staphylococcus aureus [13] = test: Antibacterial activity against methicillin-resistant Staphylococcus aureus NRS382 infected in Swiss mouse; format: functional; method in brief: as §2

SMILES	CC50 [1]	IC50 [2]	MIC (Streptococcus pneumoniae)	MIC (Enterococcus faecalis)	MIC (Escherichia coli [3])	MIC (Staphylococcus aureus [4])	further results
CCc1cc(O)c(Oc2ccc(C(=O)NC)cc2F)cc1F	> 32 µg/mL	82 nM	> 32 µg/mL	> 32 µg/mL	8 µg/mL (≈ 26 µM)	1 µg/mL (≈ 3.25 µM)	
CCc1cc(O)c(Oc2ccccc2)cc1F	16 µg/mL (≈ 68.9 µM)	37 nM	16 µg/mL (≈ 68.9 µM)	32 µg/mL (≈ 138 µM)	1 µg/mL (≈ 4.31 µM)	0.062 µg/mL (≈ 0.267 µM)	
CCc1cc(O)c(Oc2ccccc2F)cc1F	16 µg/mL (≈ 63.9 µM)	8 nM	32 µg/mL (≈ 128 µM)	32 µg/mL (≈ 128 µM)	0.25 µg/mL (≈ 0.999 µM)	0.031 µg/mL (≈ 0.124 µM)	
CC(=O)NC[C@H]1CN(c2ccc(N3CCOCC3)c(F)c2)C(=O)O1 [LINEZOLID]							MIC90 [5]: 1 µg/mL (≈ 2.96 µM); MIC90 [6]: 1 µg/mL (≈ 2.96 µM); MIC90 (Staphylococcus aureus [7]): 2 µg/mL (≈ 5.93 µM); MIC90 (Staphylococcus aureus [8]): ≥ 16 µg/mL; MIC90 (Staphylococcus aureus [9]): 2 µg/mL (≈ 5.93 µM)
C[C@H]1COc2c(N3CCN(C)CC3)c(F)cc3c(=O)c(C(=O)O)cn1c23.C[C@H]1COc2c(N3CCN(C)CC3)c(F)cc3c(=O)c(C(=O)O)cn1c23.O [LEVOFLOXACIN]							MIC90 (Proteus mirabilis): 0.06 µg/mL; MIC90 (Escherichia coli [10]): ≥ 16 µg/mL; MIC90 (Moraxella catarrhalis): 0.03 µg/mL; MIC90 (Haemophilus influenzae): 0.03 µg/mL; MIC90 (Neisseria meningitidis): ≤ 0.008 µg/mL; MIC90 (Neisseria gonorrhoeae): 0.5 µg/mL
CCc1cc(OC)c(Oc2ccc(C(N)=O)cc2F)cc1F	> 32 µg/mL	21000 nM	> 32 µg/mL	> 32 µg/mL	> 32 µg/mL	> 32 µg/mL	
CN[C@H](CC(C)C)C(=O)N[C@H]1C(=O)N[C@@H](CC(N)=O)C(=O)N[C@H]2C(=O)N[C@H]3C(=O)N[C@H](C(=O)N[C@H](C(=O)O)c4cc(O)cc(O)c4-c4cc3ccc4O)[C@H](O)c3ccc(c(Cl)c3)Oc3cc2cc(c3O[C@@H]2O[C@H](CO)[C@@H](O)[C@H](O)[C@H]2O[C@H]2C[C@](C)(N)[C@H](O)[C@H](C)O2)Oc2ccc(cc2Cl)[C@H]1O [VANCOMYCIN]							ED50 (Staphylococcus aureus [11]): 5 mg/kg; ED50 (Staphylococcus aureus [12]): 9.4 mg/kg; ED50 (Staphylococcus aureus [13]): 6 mg/kg
